Most compounds without a hit are left out; they make up all but 2.5% or so of the library.
TCR-CD3 inh – inhibitors of human TCR-CD3 interaction; TAMRA-labeled TCR probe fluorescence, biochemical; inhibition, % at 9.4 µM; hit rate 0.37% among 360,000; in the data active means inhibition above about 19%;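 further: recombinant mutant TCR 2C K166C tagged with TAMRA read by polarization; 0% = receptor in buffer alone and 100% = receptor with positive control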
ABHD4 inh – inhibits mouse alpha/beta hydrolase domain 4. Q8VD66. purified mABHD4, FP-Rh probe fluorescence polarization. inhibition, % at 8.92 µM. hit rate 0.54% among 370,000;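 active means inhibition exceeding the mean over every tested compound plus 3 SD, cut at about 30% in these data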;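 further: 0% = plate median of compound wells and 100% = S159A mutant with DMSO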
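Assay system: mABHD4 protein; medium: HEPES pH 7.0, NaCl, Pluronic buffer; dosing: 8.92 µM, single dose; schedule: 45 min + 60 min at 25 °C; signal: FP readout, ex 525 nm / em 598 nm; read-out: normalized percent inhibition of probe labeling; repeats: single replicate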
SIAE primary – blocks human sialic acid acetylesterase. SIAE FP-Rh probe binding, fluorescence polarization. inhibition, % at 9.66 µM. hit rate 0.69% among 370,000. AID 1053197;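 active means inhibition above a cutoff: mean of compounds within the control limits plus 3 SD of those, cut at about 17% in these data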;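 further: 0% = plate median of compound wells and 100% = probe without SIAE protein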
Target sequence (Q9HAT2 whole entry, looked up): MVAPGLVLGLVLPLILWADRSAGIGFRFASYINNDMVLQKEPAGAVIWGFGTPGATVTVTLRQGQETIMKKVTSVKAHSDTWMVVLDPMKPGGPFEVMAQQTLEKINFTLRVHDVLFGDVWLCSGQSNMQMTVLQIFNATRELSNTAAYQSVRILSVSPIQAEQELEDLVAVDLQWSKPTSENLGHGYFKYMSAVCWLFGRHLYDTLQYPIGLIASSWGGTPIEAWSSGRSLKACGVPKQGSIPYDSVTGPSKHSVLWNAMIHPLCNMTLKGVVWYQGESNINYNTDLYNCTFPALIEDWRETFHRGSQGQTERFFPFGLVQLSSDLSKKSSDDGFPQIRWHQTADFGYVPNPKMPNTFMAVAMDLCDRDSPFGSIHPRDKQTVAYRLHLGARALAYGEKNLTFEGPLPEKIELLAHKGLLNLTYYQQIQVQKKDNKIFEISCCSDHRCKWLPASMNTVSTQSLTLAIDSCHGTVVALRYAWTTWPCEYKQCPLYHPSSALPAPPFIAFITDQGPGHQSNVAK
HTRA1 inhibitor – blocks human HTRA1 serine peptidase; Q92743; recombinant HTRA1, FP-rhodamine activity-based probe, fluorescence polarization; inhibition, % at 5.96 µM; hit rate 0.5% among 340,000; AID 504803; in the data active means inhibition above about 36%;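 further: 0% = enzyme with DMSO and 100% = wells lacking enzyme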
rCAG binder – r(CAG) repeat RNA binding | hit rate 1.3% among 370,000 | inhibition, % at 3 µM | TO-PRO-1 dye displacement fluorescence;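 active means inhibition above the plate cutoff, the mean of all test compounds on that plate plus 3 SD, cut at about 35% in these data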;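 further: 0% = DMSO alone and 100% = 100 µM mitoxantrone as full dye displacement; higher means more dye released from RNA so lower well fluorescence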
HTRA1 conf – HTRA1 (human) inhibition, confirmation. shares compounds with HTRA1 inhibitor. recombinant HTRA1, FP-rhodamine activity-based probe, fluorescence polarization. inhibition, % at 5.96 µM. hit rate 66% among 1,600;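 active means mean inhibition over three repeats above a set limit taken from the earlier primary screen, cut at about 37% in these data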;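 further: 0% = HTRA1 with DMSO and 100% = wells lacking HTRA1; inhibitors block probe binding so polarization drops and inhibition rises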
Active calls of the source: *; / = no result given.

SMILES | TCR-CD3 inh | ABHD4 inh | SIAE primary | HTRA1 inhibitor | rCAG binder | HTRA1 conf
Cc1nc2sccn2c(=O)c1S(=O)(=O)NCc1ccccc1 | -4 | 3 | -5 | 4 | 1 | /
c1ccc(N=Nc2ccc3cccccc2-3)cc1 | 8 | 29 | 16 | 53* | 9 | 64*
O=C(CCCCn1c(=O)c2ccccc2n(CC(=O)Nc2ccc(F)cc2)c1=O)NCc1ccco1 | 9 | -12 | -8 | -13 | 8 | /
CCCCC(=O)NC(c1ccccc1)c1ccc2cccnc2c1O (stereo unspecified) | -7 | 5 | 14 | 39* | 4 | 57*
O=C(Nc1ccccc1)Nc1cccc(C(F)(F)F)c1 | -2 | -18 | -10 | -28 | 4 | /
COc1cc(C(=O)NCc2ccco2)cc(OC)c1OC | 5 | 3 | 8 | 3 | -2 | /
COc1cccc(CNc2ccc(N3CCC(C)CC3)cc2)c1OC | -4 | 26 | 3 | 52* | 6 | 46*
COc1ccc2nc(N=NC3=C(O)CC(C)(C)CC3=O)sc2c1 | 5 | 26 | -4 | 53* | 7 | 58*
COc1cc(/C=C2\SC(=S)N(Nc3ccccc3)C2=O)ccc1O | -110 | -215 | -207 | -185 | 28 | /
COc1cc(-c2cc(O)c(-c3ccc4ccccc4n3)c(=O)[nH]2)cc(OC)c1OC | -4 | -8 | -3 | -3 | 7 | /
O=C(N/N=C/c1sc(N2CCOCC2)nc1-c1ccccc1)c1cccc(S(=O)(=O)N2CCCC2)c1 | 4 | 1 | 14 | 46* | 13 | 63*
N#C/C(=C(/O)CN1CCOCC1)c1nc(-c2ccccc2)cs1 | 6 | -5 | 2 | -6 | 24 | /
O=C(Nc1ccc(N2CCCC2)cc1)c1cc(Cl)ccc1Cl | 7 | 2 | 7 | 59* | 14 | 6
COC(=O)c1ccc(N2CCN(CC(=O)c3ccc(C)cc3)CC2)c([N+](=O)[O-])c1 | 1 | 2 | 6 | -2 | 7 | /
CN1C(=O)c2ccc(C(=O)Nc3cccnc3)cc2C1=O | -6 | 1 | -2 | 3 | -2 | /
Cc1ccc(-c2csc(/C(C#N)=C(\O)CCl)n2)cc1 | 5 | 2 | -7 | -4 | 35* | /
COC(=O)c1cccc(NS(=O)(=O)c2ccc(OC)cc2)c1C | -6 | -1 | -3 | 1 | -3 | /
COc1ccc(O)c(C(=O)c2cnn(-c3ccccn3)c2)c1 | 7 | -8 | 1 | -10 | -1 | /
O=C(NC(Cc1ccccc1)C(=O)O)/C(=C/c1cccc([N+](=O)[O-])c1)NC(=O)c1ccco1 (stereo unspecified) | 11 | 3 | 1 | 4 | 8 | /
O=C(O)C(Cc1ccccc1)N1C(=O)c2ccccc2C1=O (stereo unspecified) | 4 | -3 | 0 | 10 | 1 | /
Cc1ccnc(Nc2nc(-c3ccc(O)cc3)cs2)c1 | -5 | 8 | 7 | 16 | 12 | /
O=C(Cc1ccc(Cl)cc1)N/N=C/c1cccc(O)c1 | -2 | 4 | -2 | -9 | 1 | /
CCOC(=O)C1=C(CS(=O)(=O)c2ccc(F)cc2)NC(=O)NC1c1ccc(O)c(O)c1 (stereo unspecified) | 11 | 10 | 5 | 48* | 1 | 52*
COc1ccc(C(=O)C2CCN(CC(=O)NCc3ccccc3)CC2)cc1 | -2 | -8 | -3 | 0 | -5 | /
Cc1sc2ncnc(N3CCC(C(=O)Nc4ccc(C#N)cc4)CC3)c2c1C | -2 | -1 | -8 | -12 | 4 | /
SMILES | TCR-CD3 inh | ABHD4 inh | SIAE primary | HTRA1 inhibitor | rCAG binder | HTRA1 conf
Cc1c(N=C2C=CC(=O)c3ccccc32)c(=O)n(-c2ccccc2)n1C | 2 | 10 | 7 | 37* | 4 | 33
CC(C)c1ccc(NC(=O)Nc2cc3sccc3n2C)cc1 | 3 | 18 | -3 | 47* | 19 | 9
CCOC(=O)C1=NN(C(=O)c2ccc(C)cc2)C(O)(c2ccc(Cl)cc2)C1 (stereo unspecified) | -5 | 10 | 1 | 60* | 5 | 72*
O=C(NC(=S)N1CCc2ccccc21)c1ccccc1 | 1 | 6 | 0 | 6 | 2 | /
Cc1cccc(OCCCC(=O)Nc2nccs2)c1C | -1 | -1 | 10 | -5 | 5 | /
O=C(Oc1ccc(Cl)c2cccnc12)c1ccco1 | 0 | 0 | 1 | 72* | 1 | 76*
O=C(O)c1cc([N+](=O)[O-])ccc1C(=O)Nc1cccc([N+](=O)[O-])c1 | 3 | 0 | -3 | 2 | -2 | /
COCCn1c(SCC(=O)Nc2ccc3[nH]c(=O)[nH]c3c2)nc2ccccc2c1=O | 3 | 0 | 13 | -1 | 2 | /
Cc1cccc(OCC(=O)NC(=S)N2CCCc3ccccc32)c1 | 12 | 21 | 6 | 48* | 2 | 7
Cc1ccc(CS(=O)(=O)c2ccc(C(=O)N3CCN(c4ccccn4)CC3)cc2[N+](=O)[O-])cc1 | 7 | -5 | 3 | -2 | 0 | /
COC(=O)CCC(=O)OC1(C)C(=O)C2=CN(CCCOC(C)C)C(c3ccc(OC)cc3)=CC2=C(Br)C1=O (stereo unspecified) | / | / | / | 39* | / | 50*
Cc1cc(/C=N/NC(=O)c2cccc(N(C)C)c2)c(C)n1-c1cc(C(=O)O)cc(C(=O)O)c1 | / | / | / | -3 | / | /
c1coc(-c2nc3ccccc3nc2-c2ccco2)c1 | 34* | 62* | 25* | 52* | 52* | 10
Cc1cccc(N=Nc2c(N)n[nH]c2-c2ccc(Cl)cc2)c1 | 3 | -2 | 9 | -4 | 40* | /
Nn1cnnc1N/N=C/c1cc(Br)cc(Br)c1O | 5 | 13 | -1 | 53* | 12 | 51*
Cc1n[nH]c(=O)c2c(NC(=O)CSc3c(Cl)cccc3Cl)oc(C)c12 | 6 | 2 | 10 | 1 | 1 | /
Cc1ccc(S(=O)(=O)N2CCOCC2)cc1NC(=O)CSc1cccc[n+]1[O-] | 8 | -4 | 3 | 5 | 3 | /
COc1cc(NCCCCCCN)c2ncccc2c1OC | 14 | 40* | 7 | 38* | 7 | 39*
COc1ccc(-c2c[n+]3c4n2CCCCC4=C(c2ccc(Br)cc2)C3)cc1 | -9 | 2 | 0 | 52* | 16 | 21
COC(=O)CCC(=O)OC1(C)C(=O)C2=CN(Cc3ccccc3)C(c3ccc(OC)cc3)=CC2=C(Br)C1=O (stereo unspecified) | -6 | 14 | 1 | 60* | 11 | 63*
CCCCC(=O)NC(c1ccco1)c1cc(Cl)c2cccnc2c1O (stereo unspecified) | -2 | 12 | 11 | 59* | 5 | 65*
